The source made the active and inactive calls. No cut-off for these calls is given here.
Experiments:
[1] = Antiproliferative activity against mouse BA/F3 cells expressing Bcr-Abl E355G mutant after 72 hrs by CCK-8 assay; details: BaF3, 72 h
K562 [2] = assay: Induction of apoptosis in human K562 cells expressing wild type Bcr-Abl using annexin-V-FITC and 7-AAD staining by flow cytometer; format: functional, cell-based
[3] = Antiproliferative activity against mouse BA/F3 cells expressing Bcr-Abl Y253H mutant after 72 hrs by CCK-8 assay; details: BaF3, 72 h
cells = details: Mus musculus, BaF3, 72 h
[4] = Antiproliferative activity against mouse BA/F3 cells expressing Bcr-Abl H396R mutant after 72 hrs by CCK-8 assay; details: BaF3, 72 h
K562 [5] = assay: Cell cycle arrest in human K562 cells expressing wild type Bcr-Abl assessed as accumulation at G0/G1 phase using propidium iodide staining by FACS analysis; format: functional, cell-based
[6] = system: Tyrosine-protein kinase ABL1 (Mus musculus), P00520 [T315I]; assay: Inhibition of Bcr-Abl T315I mutant phosphorylation in mouse BA/F3 cells by Western blot analysis; format: cell-based; details: BaF3
Chain of Tyrosine-protein kinase ABL1 (Mus musculus), P00520 [T315I] (P00520 whole entry T315I): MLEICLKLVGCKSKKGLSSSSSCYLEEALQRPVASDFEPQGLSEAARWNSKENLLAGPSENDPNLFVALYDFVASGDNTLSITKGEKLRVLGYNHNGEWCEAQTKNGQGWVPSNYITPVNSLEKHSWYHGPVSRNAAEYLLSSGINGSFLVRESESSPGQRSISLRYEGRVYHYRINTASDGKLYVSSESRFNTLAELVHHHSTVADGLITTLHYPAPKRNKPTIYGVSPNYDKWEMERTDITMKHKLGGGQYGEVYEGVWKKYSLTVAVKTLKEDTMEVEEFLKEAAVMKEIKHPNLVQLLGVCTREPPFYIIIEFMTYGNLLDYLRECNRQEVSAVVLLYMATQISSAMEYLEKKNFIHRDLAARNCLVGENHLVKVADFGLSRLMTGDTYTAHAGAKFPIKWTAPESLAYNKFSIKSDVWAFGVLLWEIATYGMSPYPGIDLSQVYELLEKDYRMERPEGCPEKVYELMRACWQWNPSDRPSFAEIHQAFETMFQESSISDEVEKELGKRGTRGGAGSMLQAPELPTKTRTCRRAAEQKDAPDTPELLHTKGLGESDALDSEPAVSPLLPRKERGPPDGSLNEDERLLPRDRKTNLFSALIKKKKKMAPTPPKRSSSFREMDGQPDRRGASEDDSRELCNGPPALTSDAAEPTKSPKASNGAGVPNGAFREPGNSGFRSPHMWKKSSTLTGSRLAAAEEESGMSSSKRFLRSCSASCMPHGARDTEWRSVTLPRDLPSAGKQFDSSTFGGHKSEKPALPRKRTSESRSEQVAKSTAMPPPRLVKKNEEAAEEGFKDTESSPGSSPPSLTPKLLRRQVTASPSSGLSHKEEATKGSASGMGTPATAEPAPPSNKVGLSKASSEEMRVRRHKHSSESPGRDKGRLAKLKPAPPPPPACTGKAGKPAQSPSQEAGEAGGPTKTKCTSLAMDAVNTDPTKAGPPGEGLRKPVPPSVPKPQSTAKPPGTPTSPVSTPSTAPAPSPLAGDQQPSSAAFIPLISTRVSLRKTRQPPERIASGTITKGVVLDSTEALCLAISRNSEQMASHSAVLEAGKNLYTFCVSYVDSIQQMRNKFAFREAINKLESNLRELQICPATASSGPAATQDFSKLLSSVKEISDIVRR
Outline: (§1)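 K562 or Ba/F3 Bcr-Abl T315I cells were treated with graded concentrations, lysed in 1× SDS sample buffer, sonicated and boiled. Lysates were run on 8−12% SDS-PAGE and transferred to PVDF. Membranes were blocked in TBS with 0.1% Tween-20 and 5% nonfat milk, then probed with primary antibody and HRP-conjugated secondary. Blots shown represent three independent experiments.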

[7] = Antiproliferative activity against mouse BA/F3 cells expressing Bcr-Abl Q252H mutant after 72 hrs by CCK-8 assay; details: BaF3, 72 h
[8] = Antiproliferative activity against mouse BA/F3 cells expressing Bcr-Abl F359V mutant after 72 hrs by CCK-8 assay; details: BaF3, 72 h
[9] = Antiproliferative activity against mouse BA/F3 cells expressing Bcr-Abl Y253F mutant after 72 hrs by CCK-8 assay; details: BaF3, 72 h
[10] = Antiproliferative activity against mouse BA/F3 cells expressing Bcr-Abl M351T mutant after 72 hrs by CCK-8 assay; details: BaF3, 72 h
K562 [11] = assay: Effect on CrkL protein level in human K562 cells expressing wild type Bcr-Abl by Western blot analysis; format: functional, cell-based; outline: as §1
[12] = Antiproliferative activity against mouse BA/F3 cells expressing Bcr-Abl M244V mutant after 72 hrs by CCK-8 assay; details: BaF3, 72 h
[13] = Antiproliferative activity against mouse BA/F3 cells expressing Bcr-Abl E255K mutant after 72 hrs by CCK-8 assay; details: BaF3, 72 h
[14] = Antiproliferative activity against mouse BA/F3 cells expressing Bcr-Abl F486S mutant after 72 hrs by CCK-8 assay; details: BaF3, 72 h
[15] = Antiproliferative activity against mouse BA/F3 cells after 72 hrs by CCK-8 assay; details: BaF3, 72 h
BaF3 [16] = assay: Effect on CrkL protein level in mouse BA/F3 cells expressing Bcr-Abl T315I mutant by Western blot analysis; format: functional, cell-based; outline: as §1
[17] = system: Tyrosine-protein kinase ABL1 (Mus musculus), P00520 [T315I]; assay: Inhibition of Bcr-Abl T315I mutant-mediated CrkL phosphorylation in mouse BA/F3 cells by Western blot analysis; format: cell-based; details: BaF3; outline: as §1
K562 [18] = assay: Antiproliferative activity against imatinib-resistant human K562 cells expressing Bcr-Abl Q252H mutant after 72 hrs by CCK-8 assay; details: K562, 72 h
BaF3 [19] = assay: Effect on Bcr-Abl T315I mutant protein level in mouse BA/F3 cells by Western blot analysis; format: functional, cell-based; outline: as §1
[20] = Antiproliferative activity against mouse BA/F3 cells expressing Bcr-Abl G250E mutant after 72 hrs by CCK-8 assay; details: BaF3, 72 h
K562 [21] = assay: Effect on STAT5 protein level in human K562 cells expressing wild type Bcr-Abl by Western blot analysis; format: functional, cell-based; outline: as §1
K562 [22] = assay: Effect on wild type Bcr-Abl protein level in human K562 cells by Western blot analysis; format: functional, cell-based; outline: as §1
BaF3 [23] = assay: Effect on STAT5 protein level in mouse BA/F3 cells expressing Bcr-Abl T315I mutant by Western blot analysis; format: functional, cell-based; outline: as §1
BaF3 [24] = assay: Induction of apoptosis in mouse BA/F3 cells expressing Bcr-Abl T315I mutant using annexin-V-FITC and 7-AAD staining by flow cytometer; format: functional, cell-based
[25] = system: Tyrosine-protein kinase ABL1 (Mus musculus), P00520 [T315I]; assay: Inhibition of Bcr-Abl T315I mutant-mediated STAT5 phosphorylation in mouse BA/F3 cells by Western blot analysis; format: cell-based; details: BaF3; outline: as §1
[26] = Antiproliferative activity against mouse BA/F3 cells expressing Bcr-Abl H396P mutant after 72 hrs by CCK-8 assay; details: BaF3, 72 h
[27] = Cell cycle arrest in mouse BA/F3 cells expressing Bcr-Abl T315I mutant assessed as accumulation at G0/G1 phase using propidium iodide staining by FACS analysis; format: functional, cell-based; details: BaF3
K562 [28] = assay: Antiproliferative activity against human K562 cells expressing wild type Bcr-Abl after 72 hrs by CCK-8 assay; details: K562, 72 h
[29] = Antiproliferative activity against mouse BA/F3 cells expressing wild type Bcr-Abl after 72 hrs by CCK-8 assay; details: BaF3, 72 h
[30] = Antiproliferative activity against human KU812 cells expressing wild type Bcr-Abl after 72 hrs by CCK-8 assay; details: KU812, 72 h
[31] = Antiproliferative activity against mouse BA/F3 cells expressing Bcr-Abl E255V mutant after 72 hrs by CCK-8 assay; details: BaF3, 72 h

IC50 (cells) [nM] | IC50 (K562 [18]) [nM] | IC50 (K562 [28]) [nM] | SMILES | IC50 [1] [nM] | IC50 [3] [nM] | IC50 [4] [nM] | IC50 [7] [nM] | IC50 [8] [nM] | IC50 [9] [nM] | IC50 [10] [nM] | IC50 [12] [nM] | IC50 [13] [nM] | IC50 [14] [nM] | IC50 [15] [nM] | IC50 [20] [nM] | IC50 [26] [nM] | IC50 [29] [nM] | IC50 [30] [nM] | IC50 [31] [nM] | also measured
11.9 | 3.91 | 0.43 | CN1CCN(Cc2ccc(NC(=O)c3ccc(Cl)c(-n4cc(-c5cnc6[nH]ncc6c5)nn4)c3)cc2C(F)(F)F)CC1 | 0.3 | 2.97 | 5.4 | 7.55 | 2.31 | 0.52 | 0.45 | 0.61 | 2.75 | 4.17 | 372 | 1.97 | 0.3 | 2.49 | 0.08 | 3.41 | Activity (K562 [2]): Active; Activity (K562 [5]): Active; inhibition [6]: Dose-dependent effect; Activity (K562 [11]): inactive; Activity (BaF3 [16]): inactive; inhibition [17]: Active; Activity (BaF3 [19]): inactive; Activity (K562 [21]): inactive; Activity (K562 [22]): inactive; Activity (BaF3 [23]): inactive; Activity (BaF3 [24]): Active; inhibition [25]: Active; Activity [27]: Active
775 |  |  | Cc1cn(-c2cc(NC(=O)c3ccc(C)c(Nc4nccc(-c5cccnc5)n4)c3)cc(C(F)(F)F)c2)cn1 [NILOTINIB] | 8.38 | 314 | 87.2 | 150 | 159 | 60.7 | 10.3 | 1.54 | 292 | 21 | 40800 | 38.6 | 6.34 | 65.2 |  | 473 | 
1710 |  |  | Cc1nc(Nc2ncc(C(=O)Nc3c(C)cccc3Cl)s2)cc(N2CCN(CCO)CC2)n1 [DASATINIB] | 0.58 | 1.29 | 1.72 | 6.55 | 1.94 | 0.58 | 0.83 | 0.12 | 5.72 | 1.71 | 6590 | 0.51 | 0.31 | 4.5 |  | 1.91 | 
13.9 | 5.46 | 0.4 | Cc1ccc(C(=O)Nc2ccc(CN3CCN(C)CC3)c(C(F)(F)F)c2)cc1-n1cc(-c2cnc3[nH]ncc3c2)nn1 | 0.37 | 1.61 | 3.73 | 5.49 | 1.44 | 0.35 | 0.4 | 0.12 | 3.1 | 1.43 | 416 | 1.67 | 0.28 | 2.44 | 0.11 | 2.96 | Activity (K562 [2]): Active; Activity (K562 [5]): Active; inhibition [6]: Dose-dependent effect; Activity (K562 [11]): inactive; Activity (BaF3 [16]): inactive; inhibition [17]: Active; Activity (BaF3 [19]): inactive; Activity (K562 [21]): inactive; Activity (K562 [22]): inactive; Activity (BaF3 [23]): inactive; Activity (BaF3 [24]): Active; inhibition [25]: Active; Activity [27]: Active
1560 | 41.1 | 3.41 | Cc1ccc(C(=O)Nc2ccc(CN3CCOCC3)c(C(F)(F)F)c2)cc1-n1cc(-c2cnc3[nH]ncc3c2)nn1 |  |  |  |  |  |  |  |  |  |  |  |  |  | 4.46 | 0.46 |  | 
66.9 | 3.89 | 0.42 | Cc1ccc(C(=O)Nc2ccc(CN3CCN(C)CC3)c(C(F)(F)F)c2)cc1-n1cc(-c2cnc3[nH]ccc3c2)nn1 |  |  |  |  |  |  |  |  |  |  |  |  |  | 3.16 | 0.14 |  | 
3000 |  |  | Cc1ccc(NC(=O)c2ccc(CN3CCN(C)CC3)cc2)cc1Nc1nccc(-c2cccnc2)n1 [IMATINIB] | 362 | 17100 | 2380 | 3760 | 960 | 1440 | 424 | 129 | 2950 | 2550 | 18500 | 1860 | 110 | 1830 |  | 8620 | 
544 | 3.15 | 0.31 | Cc1ccc(C(=O)Nc2ccc(CN3CC[C@@H](N(C)C)C3)c(C(F)(F)F)c2)cc1-n1cc(-c2cnc3[nH]ncc3c2)nn1 |  |  |  |  |  |  |  |  |  |  |  |  |  | 3.43 | 0.24 |  | 
405 | 20.2 | 1.26 | CCNc1ncc(-c2cn(-c3cc(C(=O)Nc4ccc(CN5CCN(C)CC5)c(C(F)(F)F)c4)ccc3C)nn2)cn1 |  |  |  |  |  |  |  |  |  |  |  |  |  | 3.04 | 0.2 |  | 
999 | 800 | 70.4 | Cc1ccc(C(=O)Nc2ccc(CN3CCN(C)CC3)c(C(F)(F)F)c2)cc1-n1cc(-c2ccc3[nH]ccc3c2)nn1 |  |  |  |  |  |  |  |  |  |  |  |  |  | 435 | 19.6 |  | 
